In ChEMBL document CHEMBL3232748, “Effect of the 3- and 4-methyl groups on the opioid receptor properties of N-substituted trans-3,4-dimethyl-4-(3-hydroxyphenyl)piperidines” (2014):
Activity calls are given as the source filed them. The calls are words filed in the database; no cut-off is given here.

Assays:
[1] = biological target: Mu-type opioid receptor (Homo sapiens) (UniProt P35372); assay: Antagonist activity at human mu opioid receptor expressed CHO cells assessed as inhibition of [35S]-GTP[gammaS] binding at 10 uM; format: cell-based
Chain of Mu-type opioid receptor (Homo sapiens) (P35372 whole entry): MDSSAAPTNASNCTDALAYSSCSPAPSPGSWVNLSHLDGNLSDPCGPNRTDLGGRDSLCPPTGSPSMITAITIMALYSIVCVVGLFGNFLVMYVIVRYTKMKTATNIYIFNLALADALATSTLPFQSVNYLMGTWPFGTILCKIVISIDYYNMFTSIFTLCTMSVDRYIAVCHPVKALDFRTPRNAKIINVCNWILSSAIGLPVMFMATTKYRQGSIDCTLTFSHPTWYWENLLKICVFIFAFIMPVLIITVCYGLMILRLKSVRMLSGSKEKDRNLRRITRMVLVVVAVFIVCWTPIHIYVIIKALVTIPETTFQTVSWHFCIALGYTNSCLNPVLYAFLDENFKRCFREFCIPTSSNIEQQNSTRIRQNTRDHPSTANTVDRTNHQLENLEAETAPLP
In short: (§1)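 Antagonism of [³⁵S]GTPγS binding stimulated by DAMGO (μ), DPDPE (δ) or U69,593 (κ) in CHO cells expressing the human receptor, tested at 10 μM.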

[2] = biological target: Kappa-type opioid receptor (Homo sapiens) (UniProt P41145); assay: Antagonist activity at human kappa opioid receptor expressed CHO cells assessed as inhibition of [35S]-GTP[gammaS] binding at 10 uM; format: functional, cell-based; in short: as §1
Chain of Kappa-type opioid receptor (Homo sapiens) (P41145 whole entry): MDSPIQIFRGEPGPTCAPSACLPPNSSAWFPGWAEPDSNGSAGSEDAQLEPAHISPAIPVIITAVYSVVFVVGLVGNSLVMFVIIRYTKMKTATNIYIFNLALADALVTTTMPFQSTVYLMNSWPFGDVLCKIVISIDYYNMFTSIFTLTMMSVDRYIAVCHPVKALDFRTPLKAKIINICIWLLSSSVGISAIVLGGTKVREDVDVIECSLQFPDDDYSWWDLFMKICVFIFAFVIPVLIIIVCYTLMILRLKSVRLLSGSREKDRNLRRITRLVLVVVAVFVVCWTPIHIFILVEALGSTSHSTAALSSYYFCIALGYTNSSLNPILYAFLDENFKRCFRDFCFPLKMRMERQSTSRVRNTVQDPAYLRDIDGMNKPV

[3] = biological target: Mu-type opioid receptor (Homo sapiens) (UniProt P35372); assay: Agonist activity at human mu opioid receptor expressed CHO cells assessed as inhibition of [35S]-GTP[gammaS] binding at 10 uM; format: cell-based
In short: (§2)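 Single-point screen at 10 μM for intrinsic agonist activity in a [³⁵S]GTPγS binding assay, using membranes from CHO cells overexpressing the human μ, κ or δ opioid receptor.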

[4] = biological target: Delta-type opioid receptor (Homo sapiens) (UniProt P41143); assay: Agonist activity at human delta opioid receptor expressed CHO cells assessed as inhibition of [35S]-GTP[gammaS] binding at 10 uM; format: functional, cell-based; in short: as §2
Chain of Delta-type opioid receptor (Homo sapiens) (P41143 whole entry): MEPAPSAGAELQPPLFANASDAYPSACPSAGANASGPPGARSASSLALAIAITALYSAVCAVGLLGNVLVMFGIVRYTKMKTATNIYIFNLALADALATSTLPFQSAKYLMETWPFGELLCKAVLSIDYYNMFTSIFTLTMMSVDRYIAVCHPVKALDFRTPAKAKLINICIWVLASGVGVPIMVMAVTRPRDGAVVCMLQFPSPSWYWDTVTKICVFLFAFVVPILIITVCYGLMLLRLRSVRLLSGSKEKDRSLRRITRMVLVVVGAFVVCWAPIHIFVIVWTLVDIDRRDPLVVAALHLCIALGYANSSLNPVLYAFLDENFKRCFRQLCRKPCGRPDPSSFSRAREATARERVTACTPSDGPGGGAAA

[5] = biological target: Kappa-type opioid receptor (Homo sapiens) (UniProt P41145); assay: Agonist activity at human kappa opioid receptor expressed CHO cells assessed as inhibition of [35S]-GTP[gammaS] binding at 10 uM; format: functional, cell-based; in short: as §2
Mus musculus [6] = organism: Mus musculus; assay: Analgesic activity in mouse assessed as antagonism of morphine-induced antinociception by writhing test; format: functional
Mus musculus [7] = organism: Mus musculus; assay: Analgesic activity in mouse assessed as antagonism of U50488-induced antinociception by writhing test; format: functional
[8] = biological target: Delta-type opioid receptor (Homo sapiens) (UniProt P41143); assay: Antagonist activity at human delta opioid receptor expressed CHO cells assessed as inhibition of [35S]-GTP[gammaS] binding at 10 uM; format: functional, cell-based; in short: as §1
Homo sapiens [9] = organism: Homo sapiens; assay: Selectivity, ratio of Ke for human mu opioid receptor to ratio of Ke for human kappa opioid receptor
In short: (§3)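 Agonist-stimulated [³⁵S]GTPγS binding in CHO cells overexpressing the human receptor, stimulated by DAMGO (μ), DPDPE (δ) or U69,593 (κ). Agonist concentration–response curves were run with or without a fixed test concentration, using at least two test concentrations. Ke = [L]/(DR − 1) was calculated only when the agonist EC₅₀ shifted at least 4-fold. Values are mean ± SE from at least three experiments, and selectivity comes from the Ke values.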

Homo sapiens [10] = organism: Homo sapiens; assay: Selectivity, ratio of Ke for human delta opioid receptor to ratio of Ke for human kappa opioid receptor; in short: as §3
[11] = biological target: Delta-type opioid receptor (Homo sapiens) (UniProt P41143); assay: Agonist activity at human delta opioid receptor expressed CHO cells assessed as inhibition of [35S]-GTP[gammaS] binding relative to DPDPE maximal response; format: functional, cell-based
In short: (§4)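 Agonist concentration–response in a [³⁵S]GTPγS binding assay at human δ receptor in CHO cells, using eight concentrations chosen to define the upper and lower asymptotes. EC₅₀ and Emax were calculated, with Emax given as a percentage of the maximum for DPDPE run on the same plate. Values are mean ± SE from at least three independent experiments.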

[12] = biological target: Delta-type opioid receptor (Homo sapiens) (UniProt P41143); assay: Agonist activity at human delta opioid receptor expressed CHO cells assessed as inhibition of [35S]-GTP[gammaS] binding; format: functional, cell-based; in short: as §4

For `CC1CN(CCCc2ccccc2)CCC1c1cccc(O)c1` (configuration not stated), the Activity [1] was “inactive” and the Activity [2] was “inactive”.
`C[C@H]1CN(C)CC[C@@]1(C)c1cccc(O)c1` was tested, and the Activity [3] was “inactive”, the Activity [4] was “inactive” and the Activity [5] was “inactive”. It also gave an AD50 (Mus musculus [6]) of 0.74 mg/kg and an AD50 (Mus musculus [7]) greater than 5 mg/kg.
For `Oc1cccc(N2CCN(CCCc3ccccc3)CC2)c1`, the Activity [3] was “inactive”, the Activity [4] was “inactive” and the Activity [5] was “inactive”.
In the case of `CN1CCC(c2cccc(O)c2)CC1`, the Activity [3] is reported as “inactive”, the Activity [4] is reported as “inactive” and the Activity [5] is reported as “inactive”. For the same compound, the Activity [1] was “inactive” and the Activity [8] was “inactive”.
With `CC1(c2cccc(O)c2)CCN(CCCc2ccccc2)CC1` the Activity [1] was “inactive” and the Activity [2] was “inactive”.
For `C[C@H]1CN(C)CCN1c1cccc(O)c1`, the Activity [3] was “inactive”, the Activity [4] was “inactive” and the Activity [5] was “inactive”. The Activity [8] was “inactive”.
In the case of `C[C@H]1CN(CCCc2ccccc2)CCN1c1cccc(O)c1`, the Activity [3] is reported as “inactive”, the Activity [4] is reported as “inactive” and the Activity [5] is reported as “inactive”.
`Oc1cccc(C2CCN(CCCc3ccccc3)CC2)c1` was tested, and the Ratio Ke (Homo sapiens [9]) was 13, the Activity [1] was “inactive” and the Activity [2] was “inactive”. For the same compound, the Ratio Ke (Homo sapiens [10]) was 72.
For `CN1CCN(c2cccc(O)c2)CC1`, the Activity [3] was “inactive”, the Activity [4] was “inactive” and the Activity [5] was “inactive”. For the same compound, the Activity [2] was “inactive”.
Work on `C[C@H]1CN(CCCc2ccccc2)CC[C@@]1(C)c1cccc(O)c1` yielded an AD50 (Mus musculus [6]) of 0.28 mg/kg.
Compound `CN1CCC(C)(c2cccc(O)c2)CC1` has an ED50 (Mus musculus [6]; Mus musculus) of 3.4 mg/kg, an Emax [11] of 64% and an ED50 [12] of 8.3 µM.
`CC1CN(C)CCC1c1cccc(O)c1` (configuration not stated) was tested, and the Activity [8] was “inactive”.
